Assay outcomes: PubChem, Johns Hopkins Ion Channel Center
An excerpt weighted towards active compounds, which were near 3.5% of everything screened.
MrgX1 agonist = human MrgX1 receptor agonism, primary screen | MrgX1-HEK293 cells, Fluo-4 calcium fluorescence, agonist mode; hits give high values | B-score at 10 µM | hit rate 0.44% among 310,000;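 active = calcium response B-score plate-corrected fluorescence ratio at least 3 library SD, with starting fluorescence B-score inside 5 SD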
Target sequence (Q96LB2 whole entry, looked up): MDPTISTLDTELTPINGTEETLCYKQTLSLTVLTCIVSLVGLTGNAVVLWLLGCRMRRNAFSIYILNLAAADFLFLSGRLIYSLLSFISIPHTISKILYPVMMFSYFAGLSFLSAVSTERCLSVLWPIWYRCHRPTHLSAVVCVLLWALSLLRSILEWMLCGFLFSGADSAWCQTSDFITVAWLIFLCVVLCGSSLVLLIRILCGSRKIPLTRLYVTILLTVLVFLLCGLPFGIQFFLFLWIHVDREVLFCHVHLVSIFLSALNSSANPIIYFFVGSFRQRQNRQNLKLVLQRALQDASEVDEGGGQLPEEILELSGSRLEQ
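Material: MrgX1-expressing HEK293 cells; input: 15,000 cells per well; doses: test compound given as first of three sequential additions; schedule: overnight plating before 1 h dye loading; technique: Fluo-4 NW calcium-flux fluorescence, kinetic read; evaluation: baseline-normalised fluorescence change ratio, B-scored; control set: plate-wise positive and negative controls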
RGS4 act = potentiators or activators of RGS4; HEK293 M3R/inducible RGS4, carbachol calcium flux Fluo4; hits give low values; B-score at 10 µM; hit rate 0.92% among 310,000;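 active = B-score of the integrated calcium signal more than 4 SD below the library mean, with starting fluorescence not abnormally high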;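 note: negative B-score means reduced calcium response which marks RGS4 activation or potentiation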
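Material: M3R-expressing HEK293 line, RGS4 induced by doxycycline | Schedule: Overnight RGS4 induction, 30 min dye load 37 °C, 20 min compound RT | Measured by: Fluo4 fluorescence kinetic imaging of calcium | Read-out: Integrated calcium ratio converted to B score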
RGS4 inh = inhibitors of human RGS4 | P49798 | HEK293 M3R/RGS4 inducible, Fluo-4 calcium flux; hits give high values; triggered by carbachol at its EC20 | B-score at 10 µM | hit rate 0.45% among 310,000 | AID 463165;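 active = B-score, a plate-corrected calcium signal, over three deviations above library mean, with baseline fluorescence within five deviations of library mean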;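 note: RGS4 expression induced by doxycycline in cells with stable M3 receptor; B-score is computed from the integrated fluorescence ratio over baseline after carbachol; higher B-score means a larger calcium signal and so more RGS4 inhibition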
Target sequence (P49798 whole entry, looked up): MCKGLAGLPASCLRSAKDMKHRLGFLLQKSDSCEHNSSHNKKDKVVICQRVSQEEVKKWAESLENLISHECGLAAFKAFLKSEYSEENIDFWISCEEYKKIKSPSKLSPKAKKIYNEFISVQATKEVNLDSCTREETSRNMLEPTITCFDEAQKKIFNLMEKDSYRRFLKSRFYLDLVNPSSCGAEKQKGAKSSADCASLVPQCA
MrgX1 allo act = allosterically activates human MrgX1 receptor signaling | Q96LB2 | MrgX1-HEK293, Fluo-4 calcium flux, FDSS; hits give high values | B-score at 10 µM | hit rate 0.63% among 310,000 | AID 588675;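 active = plate-corrected calcium response at least 3 library SD above typical, normal starting fluorescence, not activating the receptor alone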;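 note: compound read alongside a low EC10 to EC30 dose of BAM8-22 agonist; peak minus trough fluorescence over baseline measured at the second addition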
MrgX1 antagonist = antagonists of human MrgX1 receptor. MRGX1-HEK293 calcium flux, Fluo-4, BAM8-22 antagonism; hits give low values. hit rate 1.3% among 310,000. B-score at 10 µM. Q96LB2;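 active = calcium-response B-score plate-corrected more than 3 library SD below zero, starting fluorescence within 5 deviations, no agonist response on first addition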;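 note: peak minus trough fluorescence over baseline after final BAM8-22 challenge near maximal dose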
MrgX1 ant reconf = human MrgX1 receptor antagonism, re-confirmation screen. remaining BAM8-22 calcium response % of control (hits give low values), % at 10 µM. AID 602420. hit rate 19% among 2,300. shares compounds with MrgX1 antagonist. MrgX1-HEK293, BAM8-22 calcium flux, Fluo-4; hits give low values;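 active = remaining agonist calcium response no higher than 100% minus 3 SD of agonist-only control wells, with starting fluorescence near control levels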;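 note: agonist BAM8-22 given at a near maximal EC90 to ECmax level; peak minus minimum fluorescence divided by baseline after agonist addition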
HEK293 Ca flux = counter-screen for MrgX1 antagonists: effect in parental HEK293 cells; fluorescence ratio F(max-min)/F0 at 10 µM; AID 624111; hit rate 2% among 4,000; shares compounds with MrgX1 antagonist; Fluo-4 calcium fluorescence, FDSS;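 active = duplicate-averaged calcium fluorescence ratio at least three times the standard deviation of buffer wells, a nonspecific response in parental cells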
HEK293 Ca counter = activity in parental HEK293 cells without MrgX1. parental HEK293 calcium flux, Fluo-4 fluorescence ratio; hits give high values. shares compounds with MrgX1 antagonist. fluorescence ratio F(max-min)/F0 at 10 µM. AID 624114. hit rate 0.4% among 4,000;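 active = calcium fluorescence ratio, averaged over duplicates, at least 3 SD of the buffer-well ratio, meaning a nonspecific response in receptor-free cells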;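 note: untransfected parental HEK293 lacking MrgX1 used as counterscreen for MrgX1 allosteric activators; fluorescence change taken during the second addition on a kinetic imager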
HEK293 Ca cntr2 = counter-screen for MrgX1 activators: effect in parental HEK293 cells. shares compounds with MrgX1 antagonist. hit rate 8.7% among 4,000. fluorescence ratio F(max-min)/F0 at 10 µM. Fluo-4 calcium fluorescence (FDSS); hits give high values. AID 624115;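 active = calcium fluorescence ratio at least three times the spread of buffer wells, meaning a non-specific response in parental cells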
Starred values were filed as active, the others as inactive; i = inactive; nt = no result shown.

SMILES | MrgX1 agonist | RGS4 act | RGS4 inh | MrgX1 allo act | MrgX1 antagonist | MrgX1 ant reconf | HEK293 Ca flux | HEK293 Ca counter | HEK293 Ca cntr2
CC1CN(Cc2cc(=O)[nH]c(C(C)C)n2)CC(C)O1 (configuration not stated) | i | i | i | i | i | nt | nt | nt | nt
Cc1occc1C(=O)Nc1sc2c(c1C(N)=O)CCCCC2 | i | i | i | i | -6.48* | i | i | i | i
CC(C)CN1CCN(Cc2nc3ccccc3s2)CC1CCO (configuration not stated) | i | i | i | i | i | nt | nt | nt | nt
COC(=O)CCc1c(C)c(C(=O)c2ccc(F)cc2)c2ccccn12 | i | i | i | i | -5.68* | i | i | i | i
CCN(CC)CC(C)CNC(=O)CN1C(=O)CSc2ccc(S(=O)(=O)N3CCOCC3)cc21 (configuration not stated) | i | i | i | i | i | nt | nt | nt | nt
CC(CNC(=O)c1ccc(NC2=NC3CS(=O)(=O)CC3S2)cc1)c1ccccc1 (configuration not stated) | i | i | i | i | -5.16* | i | i | i | i
COc1ccc(NC(=O)CCOc2ccccc2C)cc1S(=O)(=O)N1CCCCC1 | i | i | i | i | -5.39* | i | i | i | i
COc1cccc(NS(=O)(=O)c2c(C)cc(C)cc2C)c1 | i | i | i | i | -5.16* | i | i | i | i
CCOC(=O)C(C)CC(C)C(=O)N1CCOCCOCCN(C(=O)C(C)CC(C)C(=O)OCC)CCOCC1 (configuration not stated) | i | i | i | i | i | nt | nt | nt | nt
CN(C)N=Nc1nc2c(c(=O)n(C)c(=O)n2C)n1CC1CO1 (configuration not stated) | i | i | i | i | i | nt | nt | nt | nt
O=C(NCc1ccccc1F)C1CCCN1C(=O)Nc1ccccc1 (configuration not stated) | i | i | i | i | i | nt | nt | nt | nt
O=C(NCCc1ccc(F)cc1)c1ccncc1 | i | i | i | i | i | nt | nt | nt | nt
CCOCCn1c(CN2CCN(c3ccccc3)CC2)nc2c1c(=O)n(C)c(=O)n2C | i | i | i | i | -7.43* | i | i | i | i
Nc1nc(Cl)cc(NCCc2ccc(O)cc2)n1 | i | i | i | i | -5.83* | i | i | i | i
O=C1NC2(CCCCCC2)Oc2ccccc21 | i | i | i | i | i | nt | nt | nt | nt
CC(=O)Nc1ccc(NC(=O)CNC(=O)c2cccc(C)c2)cc1 | i | i | i | i | i | nt | nt | nt | nt
COc1ccc2cc(CCNC(=O)c3ccc(Br)o3)c(=O)[nH]c2c1 | i | i | i | i | -5.32* | i | i | i | i
CCOc1ccccc1NC(=O)C1CCN(S(=O)(=O)c2cccc3cccnc23)CC1 | i | i | i | i | i | nt | nt | nt | nt
O=C(CCC(=O)N1CCN(c2ccc(O)cc2)CC1)c1ccc(Br)cc1 | i | i | i | i | i | nt | nt | nt | nt
Cc1ccc(CNc2oc(-c3cccs3)nc2C#N)cc1 | i | i | i | i | -5.37* | i | i | i | i
COC(=O)c1ccccc1NC(=O)c1cc2sccc2n1C | i | i | i | i | -7.32* | 84.7%* | i | i | i
CCc1ccc(CNC(=O)CCCC(=O)n2nc(C)c3ccccc32)cc1 | i | i | i | i | i | nt | nt | nt | nt
CCCn1ncc2c(Nc3ccc(C)c(C)c3)ncnc21 | i | i | i | i | i | nt | nt | nt | nt
CCCc1nn(C)c(C(=O)Nc2cccc(Cl)c2)c1Cl | i | i | i | i | i | nt | nt | nt | nt
C=CCNC(=O)c1ccc(C(=O)c2ccccc2)cc1 | i | i | i | i | i | nt | nt | nt | nt
SMILES | MrgX1 agonist | RGS4 act | RGS4 inh | MrgX1 allo act | MrgX1 antagonist | MrgX1 ant reconf | HEK293 Ca flux | HEK293 Ca counter | HEK293 Ca cntr2
CC1CCCN(C(=O)COC(=O)c2ccc[nH]c2=O)C1 (configuration not stated) | i | i | i | i | i | nt | nt | nt | nt
COc1ccccc1C(=O)N1CCN(CCc2ccccc2)CC1 | i | i | i | i | -5.38* | i | i | i | i
Cc1ccc(CN2CCCNC2=O)cc1 | i | i | i | i | -4.88* | i | i | i | i
CCOC(=O)CNc1c(N2CCN(c3ccccn3)CC2)c(=O)c1=O | i | i | i | i | -6.5* | i | i | i | i
O=C(COC(=O)c1ccc(S(=O)(=O)NCc2ccco2)cc1)Nc1ncc(Cl)cc1Cl | i | i | i | i | i | nt | nt | nt | nt
CCc1nnc2sc(-c3ccc(NC(=O)c4ccco4)cc3)nn12 | i | i | i | i | -8.07* | i | i | i | i
Cc1ccc(NC(=S)NCCSc2ccc(Cl)cc2)c(C)c1 | i | i | i | i | -6.34* | i | i | i | i
Cc1ccc(C(=O)NC(N(C)C)C(Cl)(Cl)Cl)cc1 (configuration not stated) | i | i | i | i | -4.53* | i | i | i | i
CC1Cc2ccccc2N1CC(=O)NC(c1ccccc1)c1ccccc1 (configuration not stated) | i | i | i | i | i | nt | nt | nt | nt
COC(=O)c1ccc(C(=O)OC)c(NC(=O)COC(=O)c2ccccc2OC)c1 | i | i | i | i | -6.69* | 83.6%* | i | i | i
O=C(NCN1C(=O)C2C3C=CC(C3)C2C1=O)Nc1nncs1 (configuration not stated) | i | i | i | i | -4.63* | 84.8%* | i | i | i
O=C1C=C(c2cccc(O)c2)CCC1 | i | i | i | i | i | nt | nt | nt | nt
O=C(CSc1nnc(-c2ccccc2)n1Cc1ccccc1)N1CCOCC1 | i | i | i | i | i | nt | nt | nt | nt
CCn1nc(NS(=O)(=O)c2ccc(C)cc2)c2cc3ccccc3nc21 | i | i | i | i | i | nt | nt | nt | nt
CCSc1nc2sc3c(c2c(=O)n1CC)CC(C)(C)OC3 | i | i | i | i | -7.06* | i | i | i | i
Cc1ccccc1NC(=S)NCc1ccc2c(c1)cc(C)n2C | i | i | i | i | -5.34* | i | i | i | i
